Source: ChEMBL document CHEMBL6127135, “Generation of BT-Amide, a Bone-Targeted Pyk2 Inhibitor, Effective via Oral Administration, for the Prevention of Glucocorticoid-Induced Bone Loss” (J Med Chem, 2024)
Active and inactive are the calls of the source. The calls are words filed in the database; no cut-off is given here.

Columns and labels:
[1] = target: Protein-tyrosine kinase 2-beta (Homo sapiens, UniProt Q14289); test: Inhibition of Pyk2 kinase (unknown origin) by bioluminescent ADP-Glo kinase assay
Chain of Protein-tyrosine kinase 2-beta (Q14289 whole entry): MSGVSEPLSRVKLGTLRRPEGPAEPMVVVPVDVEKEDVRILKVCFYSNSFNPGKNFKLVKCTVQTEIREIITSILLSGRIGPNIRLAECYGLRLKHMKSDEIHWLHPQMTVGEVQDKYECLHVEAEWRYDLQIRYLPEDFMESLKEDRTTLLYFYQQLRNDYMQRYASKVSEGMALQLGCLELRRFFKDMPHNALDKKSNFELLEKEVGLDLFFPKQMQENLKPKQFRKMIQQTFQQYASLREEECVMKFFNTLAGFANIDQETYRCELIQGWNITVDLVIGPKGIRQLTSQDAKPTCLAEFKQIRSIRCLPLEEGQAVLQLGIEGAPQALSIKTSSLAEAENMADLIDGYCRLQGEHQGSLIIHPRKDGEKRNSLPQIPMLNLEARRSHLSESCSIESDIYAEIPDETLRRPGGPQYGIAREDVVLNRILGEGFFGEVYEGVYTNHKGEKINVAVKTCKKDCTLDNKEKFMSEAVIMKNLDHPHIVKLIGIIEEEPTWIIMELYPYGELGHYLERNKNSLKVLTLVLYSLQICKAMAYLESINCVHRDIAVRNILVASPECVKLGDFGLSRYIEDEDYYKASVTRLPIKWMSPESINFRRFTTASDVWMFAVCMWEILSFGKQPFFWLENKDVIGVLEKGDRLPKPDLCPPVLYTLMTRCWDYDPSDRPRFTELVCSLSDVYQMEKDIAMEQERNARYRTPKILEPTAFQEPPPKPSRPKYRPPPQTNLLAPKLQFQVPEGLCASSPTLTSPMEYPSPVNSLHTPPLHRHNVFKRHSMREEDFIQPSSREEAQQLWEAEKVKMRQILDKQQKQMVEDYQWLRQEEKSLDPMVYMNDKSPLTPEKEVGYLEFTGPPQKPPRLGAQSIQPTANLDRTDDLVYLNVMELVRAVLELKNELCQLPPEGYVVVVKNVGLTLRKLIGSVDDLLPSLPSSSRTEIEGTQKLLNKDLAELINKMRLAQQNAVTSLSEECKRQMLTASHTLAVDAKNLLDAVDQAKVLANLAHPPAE
Method in brief: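 ADP-Glo luminescent read-out of ADP formation, run per kit instructions; inhibitors tested as 8-point half-log dilution series, 1 uM down to 0.316 nM. IC50 obtained by fitting dose–response curves with an [inhibitor] vs normalized response model; each compound tested at least 3 times.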

[2] = Toxicity in Glucocorticoid-induced C57BL/6 mouse bone loss model assessed as circulating organ toxicity in serum by measuring potassium at 10 mg/kg/day, po treatment initiated 3 days prior to glucocorticoid challenge measured after 2 weeks; format: organism-based; details: in vivo, 408 h, time 17 day
Method in brief: (§1)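 Same mouse regimen: 4-month-old female C57BL/6, gavage 10 mg/kg 5×/week, prednisolone 2.1 mg/kg/d or placebo pellets. At study end, blood collected after isoflurane sedation and euthanasia. 14-parameter Comprehensive Diagnostic Profile analyser panel on plasma. Untreated and vehicle mice served as controls. N = 9–10, mean ± SD.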

[3] = Toxicity in Glucocorticoid-induced C57BL/6 mouse bone loss model assessed as circulating organ toxicity in serum by measuring phosphorus at 10 mg/kg/day, po treatment initiated 3 days prior to glucocorticoid challenge measured after 2 weeks; format: organism-based; details: in vivo, 408 h, time 17 day; method in brief: as §1
[4] = Toxicity in Glucocorticoid-induced C57BL/6 mouse bone loss model assessed as circulating organ toxicity in serum by measuring sodium at 10 mg/kg/day, po treatment initiated 3 days prior to glucocorticoid challenge measured after 2 weeks; format: organism-based; details: in vivo, 408 h, time 17 day; method in brief: as §1
[5] = Toxicity in Glucocorticoid-induced C57BL/6 mouse bone loss model assessed as circulating organ toxicity in serum by measuring amylase at 10 mg/kg/day, po treatment initiated 3 days prior to glucocorticoid challenge measured after 2 weeks; format: organism-based; details: in vivo, 408 h, time 17 day; method in brief: as §1
[6] = Toxicity in Glucocorticoid-induced C57BL/6 mouse bone loss model assessed as circulating organ toxicity in serum by measuring […] at 10 mg/kg/day, po treatment initiated 3 days prior to glucocorticoid challenge measured after 2 weeks; format: organism-based; details: in vivo, 408 h, time 17 day; method in brief: as §1
[7] = Toxicity in Glucocorticoid-induced C57BL/6 mouse bone loss model assessed as circulating organ toxicity in serum by measuring glucose at 10 mg/kg/day, po treatment initiated 3 days prior to glucocorticoid challenge measured after 2 weeks; format: organism-based; details: in vivo, 408 h, time 17 day; method in brief: as §1
Mus musculus = test: In vivo inhibition of Glucocorticoid-induced bone loss in C57BL/6 mouse assessed as prevention of bone loss by measuring increase in bone mineral density at 10 mg/kg/day, po treatment initiated 3 days prior to glucocorticoid challenge measured after 2 weeks; format: functional, organism-based; details: time 17.0 day
Method in brief: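 Female C57BL/6 mice, 4 months old, randomized; oral gavage 10 mg/kg 5 times per week, starting 3 days before subcutaneous slow-release pellet (placebo or prednisolone 2.1 mg/kg/d). Total-body BMD (head and tail excluded) by DEXA after 2 weeks; analysis blinded. Two-way ANOVA with Tukey post hoc, N = 9–10.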

[8] = Toxicity in Glucocorticoid-induced C57BL/6 mouse bone loss model assessed as circulating organ toxicity in serum by measuring blood urea nitrogen at 10 mg/kg/day, po treatment initiated 3 days prior to glucocorticoid challenge measured after 2 weeks; format: organism-based; details: in vivo, 408 h, time 17 day; method in brief: as §1
[9] = Toxicity in Glucocorticoid-induced C57BL/6 mouse bone loss model assessed as circulating organ toxicity in serum by measuring total bilirubin at 10 mg/kg/day, po treatment initiated 3 days prior to glucocorticoid challenge measured after 2 weeks; format: organism-based; details: in vivo, 408 h, time 17 day; method in brief: as §1
[10] = Toxicity in Glucocorticoid-induced C57BL/6 mouse bone loss model assessed as circulating organ toxicity in serum by measuring alkaline phosphatase at 10 mg/kg/day, po treatment initiated 3 days prior to glucocorticoid challenge measured after 2 weeks; format: organism-based; details: in vivo, 408 h, time 17 day; method in brief: as §1
[11] = Toxicity in Glucocorticoid-induced C57BL/6 mouse bone loss model assessed as circulating organ toxicity in serum by measuring Total protein at 10 mg/kg/day, po treatment initiated 3 days prior to glucocorticoid challenge measured after 2 weeks; format: organism-based; details: in vivo, 408 h, time 17 day; method in brief: as §1
[12] = Toxicity in Glucocorticoid-induced C57BL/6 mouse bone loss model assessed as circulating organ toxicity in serum by measuring calcium at 10 mg/kg/day, po treatment initiated 3 days prior to glucocorticoid challenge measured after 2 weeks; format: organism-based; details: in vivo, 408 h, time 17 day; method in brief: as §1
[13] = Toxicity in Glucocorticoid-induced C57BL/6 mouse bone loss model assessed as circulating organ toxicity in serum by measuring Albumin at 10 mg/kg/day, po treatment initiated 3 days prior to glucocorticoid challenge measured after 2 weeks; format: organism-based; details: in vivo, 408 h, time 17 day; method in brief: as §1
[14] = Toxicity in Glucocorticoid-induced C57BL/6 mouse bone loss model assessed as circulating organ toxicity in serum by measuring creatinine at 10 mg/kg/day, po treatment initiated 3 days prior to glucocorticoid challenge measured after 2 weeks; format: organism-based; details: in vivo, 408 h, time 17 day; method in brief: as §1
[15] = Toxicity in Glucocorticoid-induced C57BL/6 mouse bone loss model assessed as adverse effect at 10 mg/kg/day, po treatment initiated 3 days prior to glucocorticoid challenge measured after 2 weeks; format: organism-based; details: in vivo, 408 h, time 17 day
[16] = Toxicity in Glucocorticoid-induced C57BL/6 mouse bone loss model assessed as adverse effect by measuring mouse with skin lesions at 10 mg/kg/day, po treatment initiated 3 days prior to glucocorticoid challenge measured after 2 weeks; format: organism-based; details: in vivo, 408 h, time 17 day
Method in brief: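 Female C57BL/6 mice, 4 months old; oral gavage 10 mg/kg 5 times per week from 3 days before placebo or prednisolone (2.1 mg/kg/d) pellet implantation. Mice scored for development of skin lesions during the study.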

Structure (SMILES): CNC(=O)c1ccccc1Nc1nc(Nc2ccc(N3CCC(O)CC3)cc2OC)ncc1Cl
- IC50 [1]: 0.101 µM

Structure (SMILES): CNC(=O)c1ccccc1Nc1nc(Nc2ccc(N)cc2OC)ncc1Cl
- IC50 [1]: 0.0435 µM

Structure (SMILES): CNC(=O)c1ccccc1Nc1nc(Nc2ccc(NC(=O)CCCCC(=O)NCCCC(O)(P(=O)(O)O)P(=O)(O)O)cc2OC)ncc1Cl
- Activity [2]: Non-Toxic
- Activity [3]: Non-Toxic
- Activity [4]: Non-Toxic
- Activity [5]: Non-Toxic
- Activity [6]: Non-Toxic
- Activity [7]: Non-Toxic
- Activity (Mus musculus): Active
- Activity [8]: Non-Toxic
- Activity [9]: Non-Toxic
- Activity [10]: Non-Toxic
- IC50 [1]: 0.0447 µM
- Activity [11]: Non-Toxic
- Activity [12]: Non-Toxic
- Activity [13]: Non-Toxic
- Activity [14]: Non-Toxic
- Activity [15]: Non-Toxic

Structure (SMILES): CNC(=O)c1ccccc1Nc1nc(Nc2ccc(N3CCOCC3)cc2OC)ncc1Cl
- Activity (Mus musculus): Active
- IC50 [1]: 0.0169 µM
- Activity [16]: 15%

Structure (SMILES): CNC(=O)c1ccccc1Nc1nc(Nc2ccc(OC(=O)CCCCC(=O)NCCCC(O)(P(=O)(O)O)P(=O)(O)O)cc2OC)ncc1Cl
- Activity (Mus musculus): inactive
- Activity [16]: Non-Toxic
